# In ChEMBL document CHEMBL1148692, “Synthesis, antiviral and antitumor activity of 2-substituted-5-amidino-benzimidazoles” (Bioorg Med Chem, 2007):
# Activity calls are given as the source filed them. No cut-off for these calls is given here.
# Key:
# [1] = tested on: NCI-H460; assay: Growth inhibition of human H460 cells by MTT assay; type: functional, cell-based
# In short: (§1)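 Cells were kept as monolayers in DMEM with 10% FBS, 2 mM glutamine and antibiotics at 37 °C under 5% CO₂, and seeded at 1–3 × 10⁴ cells/mL. They were exposed for 72 h to five 10-fold dilutions (10⁻⁸–10⁻⁴ M), with DMSO solvent controls. Growth was read by MTT at 570 nm and expressed as percentage growth relative to time-zero and untreated controls. IC50 was obtained by linear regression from quadruplicates in three experiments.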
# [2] = tested on: HeLa; assay: Growth inhibition of human HeLa cells by MTT assay; type: functional, cell-based; in short: as §1
# [3] = tested on: MIA PaCa-2; assay: Growth inhibition of human MiaPaCa2 cells by MTT assay; type: functional, cell-based; in short: as §1
# [4] = tested on: SW-620; assay: Growth inhibition of human SW620 cells by MTT assay; type: functional, cell-based; in short: as §1
# [5] = tested on: MCF7; assay: Growth inhibition of human MCF7 cells by MTT assay; type: functional, cell-based; in short: as §1
# [6] = Growth inhibition of human WI38 cells by MTT assay; type: cell-based; details: WI-38; in short: as §1
# [7] = tested on: Human adenovirus 5; assay: Antiviral activity against Adenovirus 5 in HeLa cells by MTT assay; type: functional, organism-based; details: in the assay text read “by optical evaluation of CPE” for “by MTT assay”; for EC50: Human mastadenovirus C
# In short: (§2)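 HeLa monolayers were seeded at 10⁵ cells/mL and grown in DMEM with 10% FBS. Compounds were serially diluted from 10⁻⁴ to 10⁻¹⁰ M and added to one-day-old confluent monolayers, which were then immediately infected at 10 CCID50 in DMEM with 2% serum. Cytopathic effect was scored by optical microscopy at 48 h and compared with untreated infected wells. EC50 is the mean of at least three independent evaluations.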
# [8] = tested on: Human alphaherpesvirus 1; assay: Antiviral activity against Herpesvirus 1 in HeLa cells by MTT assay; type: functional, organism-based; details: in the assay text read “by optical evaluation of CPE” for “by MTT assay”; for EC50: Human alphaherpesvirus 1, HeLa; in short: as §2
# [9] = tested on: Coxsackievirus B5; assay: Antiviral activity against Coxsackievirus B5 in GMK cells by MTT assay; type: functional, organism-based; details: Enterovirus B
# In short: (§3)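 GMK monolayers were seeded at 10⁵ cells/mL and grown in DMEM with 10% FBS. Compound dilutions from 10⁻⁴ to 10⁻¹⁰ M were added to one-day-old confluent cells, immediately followed by virus at 10 CCID50 in DMEM with 2% serum. Cell lysis was followed microscopically at 24 h and quantified by MTT, as % CPE inhibition versus infected wells without compound. EC50 is the mean of at least two independent MTT experiments.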
# [10] = tested on: Human echovirus 7; assay: Antiviral activity against Echovirus 7 in GMK cells by MTT assay; type: functional, cell-based, Echovirus E7; details: Enterovirus B; in short: as §3
Compound,IC50 [1],IC50 [2],IC50 [3],IC50 [4],IC50 [5],IC50 [6],Activity [7],Activity [8],EC50 [9],EC50 [10],EC50 [7],EC50 [8]
N=C(N)c1ccc2[nH]c(-c3cnc[nH]3)nc2c1,> 100 µM,> 100 µM,34 µM,> 100 µM,7.2 µM,> 100 µM,inactive,inactive,> 100 µM,> 100 µM,–,–
COc1cc([C@@H]2c3cc4c(cc3[C@@H](O[C@@H]3O[C@@H]5CO[C@@H](C)O[C@H]5[C@H](O)[C@H]3O)[C@H]3COC(=O)[C@H]23)OCO4)cc(OC)c1O [ETOPOSIDE],0.2 µM,2.9 µM,–,–,–,–,–,–,–,–,–,–
CC(C)NC(=N)c1ccc2[nH]c(-c3cnc[nH]3)nc2c1,> 100 µM,> 100 µM,> 100 µM,> 100 µM,26 µM,> 100 µM,inactive,–,> 100 µM,> 100 µM,–,> 100 µM
c1ncc(-c2nc3cc(C4=NCCN4)ccc3[nH]2)[nH]1,> 100 µM,> 100 µM,> 100 µM,> 100 µM,≥ 100 µM,> 100 µM,inactive,–,> 100 µM,> 100 µM,–,> 100 µM

# Continued, in another order:
IC50 [1],IC50 [2],IC50 [3],IC50 [4],IC50 [5],Compound,IC50 [6],Activity [7],Activity [8],EC50 [9],EC50 [10],EC50 [7],EC50 [8]
> 100 µM,82 µM,> 100 µM,> 100 µM,≥ 100 µM,N=C(N)c1ccc2[nH]c(-c3ccccn3)nc2c1,59.4 µM,–,–,1.7 µM,3.2 µM,> 100 µM,> 100 µM
22.5 µM,16 µM,16 µM,19 µM,12 µM,c1ccc(-c2nc3cc(C4=NCCN4)ccc3[nH]2)nc1,12 µM,–,–,4.3 µM,0.63 µM,> 100 µM,56.7 µM
38 µM,20 µM,11.5 µM,15 µM,5 µM,Cn1cccc1-c1nc2cc(C3=NCCN3)ccc2[nH]1,15.6 µM,–,–,> 100 µM,> 100 µM,> 100 µM,28.5 µM
> 100 µM,> 100 µM,79 µM,> 100 µM,50 µM,CC(C)NC(=N)c1ccc2[nH]c(-c3ccccn3)nc2c1,20.4 µM,–,–,2.7 µM,0.33 µM,15.2 µM,> 100 µM
> 100 µM,70 µM,> 100 µM,84 µM,12 µM,Cn1cccc1-c1nc2cc(C(=N)N)ccc2[nH]1,> 100 µM,–,–,3.5 µM,5 µM,5.9 µM,30 µM
> 100 µM,> 100 µM,> 100 µM,> 100 µM,20 µM,CC(C)NC(=N)c1ccc2[nH]c(-c3cccn3C)nc2c1,> 100 µM,inactive,inactive,> 100 µM,23.2 µM,–,–
